Source: ChEMBL document CHEMBL1137648, “Synergistic efficacy of the combination of ST-246 with CMX001 against orthopoxviruses” (Antimicrob Agents Chemother, 2007)

Experiments:
Vaccinia virus [1] = assay: Antiviral activity against Vaccinia virus Copenhagen in HFF cells assessed as reduction plaque formation after 3 days; type: functional, organism-based; settings: Orthopoxvirus vaccinia, 72 h
Vaccinia virus [2] = assay: Antiviral activity against Vaccinia virus WR in HFF cells assessed as reduction plaque formation after 3 days; type: functional, organism-based; settings: Orthopoxvirus vaccinia, 72 h
Cowpox virus [3] = assay: Antiviral activity against Cowpox virus Brighton in HFF cells assessed as reduction plaque formation after 3 days; type: functional, organism-based, Cowpox virus (Brighton Red); settings: 72 h
[4] = Cytotoxicity against HFF cells after 7 days by neutral red assay; type: cell-based; settings: human
Summary of the method: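 Confluent non-dividing HFF cells (2.5 x 10^4 cells/well) were exposed to a drug concentration series for 7 days at 37°C. Monolayers were then neutral red-stained, and the CC50 is the concentration cytotoxic to 50% of uninfected cells. Values are the mean of ≥2 assays ± standard deviation.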

[5] = Selectivity index, ratio CC50 for HFF cells to EC50 for Vaccinia virus Copenhagen; type: toxicity, cell-based; settings: human, read-out: Ratio CC50/EC50
[6] = Selectivity index, ratio CC50 for HFF cells to EC50 for Vaccinia virus WR; type: toxicity, cell-based; settings: human, read-out: Ratio CC50/EC50
[7] = Selectivity index, ratio CC50 for HFF cells to EC50 for Cowpox virus Brighton; type: toxicity, cell-based; settings: human, read-out: Ratio CC50/EC50
Cowpox virus [8] = assay: Antiviral activity against Cowpox virus Brighton infected BALB/c mouse assessed as virus-induced mortality at 15 mg/kg, ip once daily for 5 days; type: functional, Cowpox virus (Brighton Red); settings: route intraperitoneal
Cowpox virus [9] = assay: Antiviral activity against Cowpox virus Brighton infected BALB/c mouse assessed as virus-induced mortality at 15 mg/kg, ip treated for 5 days after 3 days of viral inoculation; type: functional, Cowpox virus (Brighton Red); settings: route intraperitoneal
Cowpox virus [10] = assay: Antiviral activity against Cowpox virus Brighton infected BALB/c mouse assessed as virus-induced mortality at 15 mg/kg, ip treated for 5 days after 6 days of viral inoculation; type: functional, Cowpox virus (Brighton Red); settings: route intraperitoneal
Cowpox virus [11] = assay: Antiviral activity against Cowpox virus Brighton infected BALB/c mouse assessed as virus-induced mean day of death at 15 mg/kg, ip treated for 5 days after 6 days of viral inoculation; type: functional, Cowpox virus (Brighton Red); settings: route intraperitoneal
Cowpox virus [12] = assay: Antiviral activity against Cowpox virus Brighton infected BALB/c mouse assessed as virus-induced mortality at 25 mg/kg, ip treated for 5 days after 6 days of viral inoculation; type: functional, Cowpox virus (Brighton Red); settings: route intraperitoneal
Cowpox virus [13] = assay: Antiviral activity against Cowpox virus Brighton infected BALB/c mouse assessed as virus-induced mortality at 5 mg/kg, ip treated for 5 days after 6 days of viral inoculation; type: functional, Cowpox virus (Brighton Red); settings: route intraperitoneal
Cowpox virus [14] = assay: Antiviral activity against Cowpox virus Brighton infected BALB/c mouse assessed as virus-induced mean day of death at 25 mg/kg, ip treated for 5 days after 6 days of viral inoculation; type: functional, Cowpox virus (Brighton Red); settings: route intraperitoneal
Cowpox virus [15] = assay: Antiviral activity against Cowpox virus Brighton infected BALB/c mouse assessed as virus-induced mean day of death at 5 mg/kg, ip treated for 5 days after 6 days of viral inoculation; type: functional, Cowpox virus (Brighton Red); settings: route intraperitoneal
Cowpox virus [16] = assay: Antiviral activity against Cowpox virus Brighton infected BALB/c mouse assessed as virus-induced mean day of death at 1 mg/kg, po treated for 5 days after 6 days of viral inoculation; type: functional, Cowpox virus (Brighton Red)
Cowpox virus [17] = assay: Antiviral activity against Cowpox virus Brighton infected BALB/c mouse assessed as virus-induced mean day of death at 0.3 mg/kg, po treated for 5 days after 6 days of viral inoculation; type: functional, Cowpox virus (Brighton Red)
Cowpox virus [18] = assay: Antiviral activity against Cowpox virus Brighton infected BALB/c mouse assessed as virus-induced mortality at 3 mg/kg, po treated for 5 days after 1 day of viral inoculation; type: functional, Cowpox virus (Brighton Red)
Cowpox virus [19] = assay: Antiviral activity against Cowpox virus Brighton infected BALB/c mouse assessed as virus-induced mortality at 1 mg/kg, po treated for 5 days after 1 day of viral inoculation; type: functional, Cowpox virus (Brighton Red)
Cowpox virus [20] = assay: Antiviral activity against Cowpox virus Brighton infected BALB/c mouse assessed as virus-induced mortality at 0.3 mg/kg, po treated for 5 days after 1 day of viral inoculation; type: functional, Cowpox virus (Brighton Red)
Cowpox virus [21] = assay: Antiviral activity against Cowpox virus Brighton infected BALB/c mouse assessed as virus-induced mean day of death at 1 mg/kg, po treated for 5 days after 1 day of viral inoculation; type: functional, Cowpox virus (Brighton Red)
Cowpox virus [22] = assay: Antiviral activity against Cowpox virus Brighton infected BALB/c mouse assessed as virus-induced mean day of death at 0.3 mg/kg, po treated for 5 days after 1 day of viral inoculation; type: functional, Cowpox virus (Brighton Red)
Cowpox virus [23] = assay: Antiviral activity against Cowpox virus Brighton infected BALB/c mouse assessed as virus-induced mortality at 3 mg/kg, po treated for 5 days after 3 days of viral inoculation; type: functional, Cowpox virus (Brighton Red)
Cowpox virus [24] = assay: Antiviral activity against Cowpox virus Brighton infected BALB/c mouse assessed as virus-induced mortality at 1 mg/kg, po treated for 5 days after 3 days of viral inoculation; type: functional, Cowpox virus (Brighton Red)
Cowpox virus [25] = assay: Antiviral activity against Cowpox virus Brighton infected BALB/c mouse assessed as virus-induced mortality at 0.3 mg/kg, po treated for 5 days after 3 days of viral inoculation; type: functional, Cowpox virus (Brighton Red)
Cowpox virus [26] = assay: Antiviral activity against Cowpox virus Brighton infected BALB/c mouse assessed as virus-induced mean day of death at 3 mg/kg, po treated for 5 days after 3 days of viral inoculation; type: functional, Cowpox virus (Brighton Red)
Cowpox virus [27] = assay: Antiviral activity against Cowpox virus Brighton infected BALB/c mouse assessed as virus-induced mean day of death at 1 mg/kg, po treated for 5 days after 3 days of viral inoculation; type: functional, Cowpox virus (Brighton Red)
Cowpox virus [28] = assay: Antiviral activity against Cowpox virus Brighton infected BALB/c mouse assessed as virus-induced mean day of death at 0.3 mg/kg, po treated for 5 days after 3 days of viral inoculation; type: functional, Cowpox virus (Brighton Red)
Cowpox virus [29] = assay: Antiviral activity against Cowpox virus Brighton infected BALB/c mouse assessed as virus-induced mortality at 3 mg/kg, po treated for 5 days after 6 days of viral inoculation; type: functional, Cowpox virus (Brighton Red)
Cowpox virus [30] = assay: Antiviral activity against Cowpox virus Brighton infected BALB/c mouse assessed as virus-induced mortality at 1 mg/kg, po treated for 5 days after 6 days of viral inoculation; type: functional, Cowpox virus (Brighton Red)
Cowpox virus [31] = assay: Antiviral activity against Cowpox virus Brighton infected BALB/c mouse assessed as virus-induced mortality at 0.3 mg/kg, po treated for 5 days after 6 days of viral inoculation; type: functional, Cowpox virus (Brighton Red)
Cowpox virus [32] = assay: Antiviral activity against Cowpox virus Brighton infected BALB/c mouse assessed as virus-induced mean day of death at 3 mg/kg, po treated for 5 days after 6 days of viral inoculation; type: functional, Cowpox virus (Brighton Red)
Cowpox virus [33] = assay: Antiviral activity against Cowpox virus Brighton in HFF cells assessed as inhibition of viral replication after 7 days; type: functional, organism-based, Cowpox virus (Brighton Red); settings: 168 h
Ectromelia virus Moscow = assay: Antiviral activity against Ectromelia virus Moscow in HFF cells assessed as inhibition of viral replication after 7 days; type: functional, organism-based; settings: 168 h
Cowpox virus [34] = assay: Antiviral activity against Cowpox virus Brighton infected BALB/c mouse assessed as virus-induced mortality at 10 mg/kg, po treated for 5 days after 1 day of viral inoculation; type: functional, Cowpox virus (Brighton Red)
Cowpox virus [35] = assay: Antiviral activity against Cowpox virus Brighton infected BALB/c mouse assessed as virus-induced mean day of death at 10 mg/kg, po treated for 5 days after 1 day of viral inoculation; type: functional, Cowpox virus (Brighton Red)
Cowpox virus [36] = assay: Antiviral activity against Cowpox virus Brighton infected BALB/c mouse assessed as virus-induced mean day of death at 3 mg/kg, po treated for 5 days after 1 day of viral inoculation; type: functional, Cowpox virus (Brighton Red)
Cowpox virus [37] = assay: Antiviral activity against Cowpox virus Brighton infected BALB/c mouse assessed as virus-induced mortality at 10 mg/kg, po treated for 5 days after 3 days of viral inoculation; type: functional, Cowpox virus (Brighton Red)
Cowpox virus [38] = assay: Antiviral activity against Cowpox virus Brighton infected BALB/c mouse assessed as virus-induced mean day of death at 10 mg/kg, po treated for 5 days after 3 days of viral inoculation; type: functional, Cowpox virus (Brighton Red)
Cowpox virus [39] = assay: Antiviral activity against Cowpox virus Brighton infected BALB/c mouse assessed as virus-induced mortality at 10 mg/kg, po treated for 5 days after 6 days of viral inoculation; type: functional, Cowpox virus (Brighton Red)
Cowpox virus [40] = assay: Antiviral activity against Cowpox virus Brighton infected BALB/c mouse assessed as virus-induced mean day of death at 10 mg/kg, po treated for 5 days after 6 days of viral inoculation; type: functional, Cowpox virus (Brighton Red)
Monkeypox virus = assay: Antiviral activity against Monkeypox virus in HFF cells assessed as inhibition of viral replication after 7 days; type: functional, organism-based; settings: 168 h
Camelpox virus = assay: Antiviral activity against Camelpox virus in HFF cells assessed as inhibition of viral replication after 7 days; type: functional, organism-based; settings: 168 h
Vaccinia virus [41] = assay: microbe, parasite or virus in culture; settings: Orthopoxvirus vaccinia, Copenhagen, HFF, 168 h
Variola virus = assay: microbe, parasite or virus in culture; settings: HFF, 168 h

| Structure (SMILES) | EC50 (Vaccinia virus [1]) | EC50 (Vaccinia virus [2]) | EC50 (Cowpox virus [3]) | CC50 at 168 h [4] | selectivity ratio [5] | selectivity ratio [6] | selectivity ratio [7] | Activity (Cowpox virus [16]) | Activity (Cowpox virus [18]) | Activity (Cowpox virus [19]) | Activity (Cowpox virus [21]) | Activity (Cowpox virus [23]) | Activity (Cowpox virus [24]) | Activity (Cowpox virus [26]) | Activity (Cowpox virus [27]) | Activity (Cowpox virus [29]) | Activity (Cowpox virus [30]) | Activity (Cowpox virus [32]) | also measured |
| --- | --- | --- | --- | --- | --- | --- | --- | --- | --- | --- | --- | --- | --- | --- | --- | --- | --- | --- | --- |
| Nc1ccn(C[C@@H](CO)OCP(=O)(O)O)c(=O)n1.O.O [CIDOFOVIR] | 29.2 µM | 33 µM | 41.1 µM | > 317 µM | > 10.9 | ≥ 9.6 | > 7.7 | – | – | – | – | – | – | – | – | – | – | – | Activity (Cowpox virus [8]): 0%; Activity (Cowpox virus [9]): 0%; Activity (Cowpox virus [10]): 60%; Activity (Cowpox virus [11]): 12.8 days; Activity (Cowpox virus [12]): 80%; Activity (Cowpox virus [13]): 93%; Activity (Cowpox virus [14]): 11.5 days; Activity (Cowpox virus [15]): 11.2 days |
| CCCCCCCCCCCCCCCCOCCCOP(=O)(O)CO[C@H](CO)Cn1ccc(N)nc1=O [BRINCIDOFOVIR] | 0.14 µM | 0.13 µM | 0.24 µM | 42 µM | 300 | 323 | 175 | 9.9 days | 0% | 20% | 13.7 days | 27% | 100% | 16.3 days | 12 days | 100% | 100% | 9.9 days | Activity (Cowpox virus [17]): 10 days; Activity (Cowpox virus [20]): 73%; Activity (Cowpox virus [22]): 11.7 days; Activity (Cowpox virus [25]): 87%; Activity (Cowpox virus [28]): 12.8 days; Activity (Cowpox virus [31]): 100% |
| O=C(NN1C(=O)[C@@H]2[C@@H]3C=C[C@@H]([C@H]4C[C@@H]34)[C@@H]2C1=O)c1ccc(C(F)(F)F)cc1 [TECOVIRIMAT] | 0.05 µM | 0.1 µM | 0.48 µM | > 100 µM | > 2000 | > 1000 | > 208 | 9.5 days | 20% | 100% | 9.4 days | 33% | 100% | 15.2 days | 14.4 days | 80% | 100% | 13.5 days | EC50 (Cowpox virus [33]): ≤ 0.07 µM; EC50 (Ectromelia virus Moscow): ≤ 0.07 µM; Activity (Cowpox virus [34]): 73%; Activity (Cowpox virus [35]): 13.2 days; Activity (Cowpox virus [36]): 11.3 days; Activity (Cowpox virus [37]): 13%; Activity (Cowpox virus [38]): 15.5 days; Activity (Cowpox virus [39]): 100%; Activity (Cowpox virus [40]): 13.5 days; EC50 (Monkeypox virus): ≤ 0.07 µM; EC50 (Camelpox virus): ≤ 0.07 µM; EC50 (Vaccinia virus [41]): ≤ 0.07 µM; EC50 (Variola virus): ≤ 0.07 µM |
